The values that follow come from ChEMBL document CHEMBL1128747, “Phosphinic acid analogues of GABA. 1. New potent and selective GABAB agonists” (J Med Chem, 1995).

One may read the pIC50 as −log10 of the IC50, conventionally taken in molar units. In general, inhibition refers to the share of the control response that was lost under treatment. High values mean a response far below the control, low ones a response near the control.

pIC50: −log10 of the molar value. Where only a bound is given, the exact number is not on record here.

Assay [1] concerns the target T1, GABA B receptor (Rattus norvegicus, UniProt O88871+Q9Z0U4). Briefly: (§1) Inhibition of [3H]CGP-27492 binding to Gamma-aminobutyric acid type B receptor of rat cortex.
Assay [2] relates to GABA-A receptor; anion channel. Briefly: Inhibition of [3H]muscimol binding to GABA-A receptor of rat cortex. The format is tissue-based. Conditions: for pIC50: read-out: IC50; call rule not given here.
Assay [3] concerns the target T2, GABA-B receptor (Homo sapiens, UniProt O75899+Q9UBS5). The assay can be described thus: Inhibition of [3H]-baclofen binding to Gamma-aminobutyric acid type B receptor of cat cerebellum. The assay is classed as tissue-based, Felis catus. The settings on record: target entry is the homologue from another species.
The nature of assay [4]: Inhibition of [3H]- 5-HT binding to 5-hydroxytryptamine 1 receptor at 10e-5 M.
The target in assay [5] is T3, Serotonin 2 (5-HT2) receptor (Homo sapiens) (UniProt P41595+P28223+P28335). Briefly: Inhibition of [3H]ketanserin binding to 5-hydroxytryptamine 2 receptor at 10e-5 M. The assay is classed as protein assay.
Assay [6] has as its target T4, Adenosine receptor A1 (Homo sapiens) (UniProt P30542).
T4 sequence (whole entry): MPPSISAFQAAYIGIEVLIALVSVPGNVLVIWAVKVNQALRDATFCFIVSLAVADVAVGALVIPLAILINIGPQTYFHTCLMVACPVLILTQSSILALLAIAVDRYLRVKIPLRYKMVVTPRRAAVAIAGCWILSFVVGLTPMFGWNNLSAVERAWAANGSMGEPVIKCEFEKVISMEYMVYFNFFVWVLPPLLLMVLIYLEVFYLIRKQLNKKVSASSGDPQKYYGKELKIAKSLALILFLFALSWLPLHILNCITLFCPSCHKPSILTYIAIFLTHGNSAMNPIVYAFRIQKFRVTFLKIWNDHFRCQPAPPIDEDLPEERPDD
The assay can be described thus: Inhibition of [3H]- N-6-CA binding to Adenosine A1 receptor at 10e-5 M.

The target in assay [7] is Adrenergic receptor alpha-1 (Homo sapiens) (UniProt P35348+P25100+P35368). The assay can be described thus: Inhibition [3H]- prazosin binding to Alpha-1 adrenergic receptor at 10e-5 M. The assay is classed as protein assay.
Assay [8] deals with T5, GABA-A receptor; anion channel (Homo sapiens) (UniProt P14867+P47870+P18507+P28472+P48169+Q99928+Q9UN88+P34903+O00591+O14764+Q8N1C3+P18505+P78334+P47869+P31644+Q16445). The assay can be described thus: Inhibition of [3H]- flunitrazepam binding to GABA-A benzodiazepine receptor at 10e-5 M. The assay is classed as protein-complex assay.
Assay [9] has as its target T6, Adrenergic receptor beta (Homo sapiens) (UniProt P08588+P07550+P13945). Briefly: Inhibition of [3H]- DHA binding to Beta adrenergic receptor at 10e-5 M. The assay is classed as protein assay.
In assay [10] the target is T5, GABA-A receptor; anion channel (Homo sapiens). Briefly: Inhibition of [3H]- muscimol binding to Gamma-aminobutyric acid A (GABA-A) receptor at 10e-5 M. The format is protein-complex assay.
Assay [11] addresses Histamine H1 receptor (Homo sapiens) (UniProt P35367). Briefly: Inhibition of [3H]- doxepine binding to histamine 1 receptor at 10e-5 M.
Assay [12] is described as follows: The compound was tested for blockade of the monosynaptic reflexes in the hemisected neonatal spinal cord. The assay is classed as functional, Rattus norvegicus.
Assay [13] deals with Muscarinic acetylcholine receptor (Homo sapiens) (UniProt P20309+P08173+P11229+P08172+P08912). The assay can be described thus: Inhibition of [3H]CMD binding to muscarinic ACh receptor at 10e-5 M. The format is protein assay.
In assay [14] the target is Mu-type opioid receptor (Homo sapiens) (UniProt P35372). Briefly: Inhibition of [3H]- naloxone binding to mu-opiate receptor at 10e-5 M.
In assay [15] the test system is Rattus norvegicus. Briefly: Deterioration of rotarod performance of rats 0.5-1 hour after subcutaneous administration of compound. The format is functional, organism-based. Summed up:
(§2)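 Male Sprague-Dawley rats (120-140 g), eight per dose. Compound is dissolved in water and given orally (5 mL/kg) or subcutaneously into the neck (2 mL/kg). Rats are pre-trained to stay 300 s on an 11 rpm, 6 cm cylinder. Time on the rod (maximum 300 s) is recorded at 0.5-1 h after sc or 1.5-2 h after po dosing. EC50 is the dose in µmol/kg at which 50% fall off within ≤150 s, estimated by Probit.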
For orientation: Falling from the rotarod earlier than controls is read as motor impairment.

The species entered for assay [16] is Rattus norvegicus. Briefly: The compound was tested for inhibition of release of [3H]GABA from rat cortical slices after electrical stimulation. The format is functional.
The target in assay [17] is Substance-P receptor (Homo sapiens) (UniProt P25103). The assay can be described thus: Inhibition of [3H]-substance P binding to Tachykinin receptor 1 at 10e-5 M.
Assay [18] deals with T1, GABA B receptor. The assay is described as §1. Summed up: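 Displacement of [3H]CGP27492 from rat cerebral cortex membranes, in triplicate. Nonspecific binding defined with 10 µM (R)-(-)-baclofen. IC50 obtained by computer curve fitting to a single-site model.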
This is another data set of the same source.

Assay [19] deals with Rattus norvegicus. Briefly: Deterioration of rotarod performance of rats 1-2 hour after subcutaneous administration of compound. The assay is classed as functional, organism-based.
Assay [20] relates to Rattus norvegicus. Briefly: Deterioration of rotarod performance of rats 1-2 hour after peroral administration of compound. The format is functional, organism-based. Summed up: as §2
Assay [21] has as its target T2, GABA-B receptor. The assay can be described thus: Inhibition of [3H]CGP-27492 binding to cat Gamma-aminobutyric acid type B receptor. The format is protein-complex assay, Felis catus. The settings on record: target entry is the homologue from another species.
Assay [22] concerns the target GABA-B receptor (Homo sapiens) (UniProt Q9UBS5+O75899). Briefly: Inhibition of [3H]baclofen binding to Gamma-aminobutyric acid type B receptor of cat cerebellum at 10e-5 M. The assay is classed as tissue-based. The settings on record: Felis catus, target entry is the homologue from another species.
Assay [23] addresses Serotonin 3 (5-HT3) receptor (Homo sapiens) (UniProt P46098+A5X5Y0+O95264+Q70Z44+Q8WXA8). Briefly: Inhibition of [3H]- BRL 43 694 binding to 5-hydroxytryptamine 3 receptor at 10e-5 M. The format is protein-complex assay.
Assay [24] has as its target Adrenergic receptor alpha-2 (Homo sapiens) (UniProt P08913+P18825+P18089). The assay can be described thus: Inhibition of [3H]- clonidine binding to Alpha-2 adrenergic receptor at 10e-5 M. The assay is classed as protein assay.
Assay [25] has as its target T6, Adrenergic receptor beta (Homo sapiens). The assay can be described thus: Inhibition of [3H]- DHA binding to Beta adrenergic receptor. The format is protein assay. The settings on record: concentration not given here.
Assay [26] addresses T2, GABA-B receptor. The assay can be described thus: Inhibition of [3H]baclofen binding to Gamma-aminobutyric acid type B receptor of cat cerebellum. The assay is classed as tissue-based, Felis catus. Conditions: target entry is the homologue from another species. Summed up: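 Cat cerebellar synaptosomal membranes (200-300 µg protein), prepared by sucrose density gradient, lysis, freezing and repeated washes. […] Stopped by centrifugation and pellet counted. Run in triplicate. Nonspecific binding with 10 µM (R)-(-)-baclofen. IC50 from single-site curve fit.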

Assay [27] has as its target T3, Serotonin 2 (5-HT2) receptor (Homo sapiens). Briefly: Ketanserin binding to 5-hydroxytryptamine 2 receptor at 10e-5 M. The assay is classed as protein assay.
In assay [28] the test system is Rattus norvegicus. Briefly: Deterioration of rotarod performance of rats 1.2 hour after subcutaneous administration of compound. The assay is classed as functional, organism-based.

T3 sequence (P28223 whole entry, looked up): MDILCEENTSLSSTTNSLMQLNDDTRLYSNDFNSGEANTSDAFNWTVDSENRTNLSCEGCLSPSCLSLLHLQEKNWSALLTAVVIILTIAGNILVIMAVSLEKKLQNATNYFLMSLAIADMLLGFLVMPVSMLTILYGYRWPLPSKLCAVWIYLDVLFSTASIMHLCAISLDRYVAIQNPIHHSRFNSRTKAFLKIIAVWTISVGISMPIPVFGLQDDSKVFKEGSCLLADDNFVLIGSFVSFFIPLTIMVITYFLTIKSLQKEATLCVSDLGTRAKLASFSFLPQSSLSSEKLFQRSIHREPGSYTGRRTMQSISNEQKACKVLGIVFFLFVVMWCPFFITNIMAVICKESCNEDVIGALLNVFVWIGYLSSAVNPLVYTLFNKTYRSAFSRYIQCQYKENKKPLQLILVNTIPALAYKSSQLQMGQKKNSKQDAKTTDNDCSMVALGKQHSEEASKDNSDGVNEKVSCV
T3 sequence (P28335 whole entry, looked up): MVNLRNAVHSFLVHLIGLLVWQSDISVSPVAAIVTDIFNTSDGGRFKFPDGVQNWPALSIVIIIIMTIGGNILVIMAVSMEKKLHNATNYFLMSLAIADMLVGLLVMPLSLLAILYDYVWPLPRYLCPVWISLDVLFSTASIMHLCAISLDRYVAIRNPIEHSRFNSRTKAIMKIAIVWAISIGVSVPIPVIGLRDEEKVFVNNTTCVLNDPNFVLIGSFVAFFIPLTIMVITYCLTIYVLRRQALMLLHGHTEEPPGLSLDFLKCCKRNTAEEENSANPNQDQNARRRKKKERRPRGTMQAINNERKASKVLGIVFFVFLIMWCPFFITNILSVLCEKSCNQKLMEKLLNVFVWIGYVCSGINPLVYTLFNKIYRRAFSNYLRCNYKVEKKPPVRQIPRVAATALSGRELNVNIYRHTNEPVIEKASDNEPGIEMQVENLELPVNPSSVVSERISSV
T3 sequence (P41595 whole entry, looked up): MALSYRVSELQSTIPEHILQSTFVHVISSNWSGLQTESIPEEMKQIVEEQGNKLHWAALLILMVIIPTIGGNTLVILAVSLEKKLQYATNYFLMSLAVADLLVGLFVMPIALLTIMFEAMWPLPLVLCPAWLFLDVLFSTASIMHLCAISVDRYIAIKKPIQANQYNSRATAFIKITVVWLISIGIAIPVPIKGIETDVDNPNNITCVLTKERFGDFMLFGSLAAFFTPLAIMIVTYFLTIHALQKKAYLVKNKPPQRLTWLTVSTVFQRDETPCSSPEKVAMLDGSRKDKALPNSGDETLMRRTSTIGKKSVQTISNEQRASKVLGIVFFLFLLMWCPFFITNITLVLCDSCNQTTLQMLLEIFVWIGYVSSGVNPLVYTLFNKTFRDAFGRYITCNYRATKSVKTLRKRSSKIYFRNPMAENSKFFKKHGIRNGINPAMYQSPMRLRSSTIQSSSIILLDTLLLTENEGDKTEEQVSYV
Chain of Mu-type opioid receptor (Homo sapiens) (P35372 whole entry): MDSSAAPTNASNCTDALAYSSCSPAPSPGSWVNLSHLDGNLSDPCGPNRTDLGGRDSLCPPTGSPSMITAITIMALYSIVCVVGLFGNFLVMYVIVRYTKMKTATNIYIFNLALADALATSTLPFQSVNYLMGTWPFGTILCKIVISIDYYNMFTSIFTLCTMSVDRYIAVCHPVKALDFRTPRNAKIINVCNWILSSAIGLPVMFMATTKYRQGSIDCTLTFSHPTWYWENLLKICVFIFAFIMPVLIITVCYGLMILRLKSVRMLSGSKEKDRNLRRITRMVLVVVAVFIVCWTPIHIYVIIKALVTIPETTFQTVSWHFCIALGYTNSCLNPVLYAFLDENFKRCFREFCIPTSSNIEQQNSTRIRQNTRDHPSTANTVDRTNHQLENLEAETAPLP
T1 sequence (Q9Z0U4 whole entry): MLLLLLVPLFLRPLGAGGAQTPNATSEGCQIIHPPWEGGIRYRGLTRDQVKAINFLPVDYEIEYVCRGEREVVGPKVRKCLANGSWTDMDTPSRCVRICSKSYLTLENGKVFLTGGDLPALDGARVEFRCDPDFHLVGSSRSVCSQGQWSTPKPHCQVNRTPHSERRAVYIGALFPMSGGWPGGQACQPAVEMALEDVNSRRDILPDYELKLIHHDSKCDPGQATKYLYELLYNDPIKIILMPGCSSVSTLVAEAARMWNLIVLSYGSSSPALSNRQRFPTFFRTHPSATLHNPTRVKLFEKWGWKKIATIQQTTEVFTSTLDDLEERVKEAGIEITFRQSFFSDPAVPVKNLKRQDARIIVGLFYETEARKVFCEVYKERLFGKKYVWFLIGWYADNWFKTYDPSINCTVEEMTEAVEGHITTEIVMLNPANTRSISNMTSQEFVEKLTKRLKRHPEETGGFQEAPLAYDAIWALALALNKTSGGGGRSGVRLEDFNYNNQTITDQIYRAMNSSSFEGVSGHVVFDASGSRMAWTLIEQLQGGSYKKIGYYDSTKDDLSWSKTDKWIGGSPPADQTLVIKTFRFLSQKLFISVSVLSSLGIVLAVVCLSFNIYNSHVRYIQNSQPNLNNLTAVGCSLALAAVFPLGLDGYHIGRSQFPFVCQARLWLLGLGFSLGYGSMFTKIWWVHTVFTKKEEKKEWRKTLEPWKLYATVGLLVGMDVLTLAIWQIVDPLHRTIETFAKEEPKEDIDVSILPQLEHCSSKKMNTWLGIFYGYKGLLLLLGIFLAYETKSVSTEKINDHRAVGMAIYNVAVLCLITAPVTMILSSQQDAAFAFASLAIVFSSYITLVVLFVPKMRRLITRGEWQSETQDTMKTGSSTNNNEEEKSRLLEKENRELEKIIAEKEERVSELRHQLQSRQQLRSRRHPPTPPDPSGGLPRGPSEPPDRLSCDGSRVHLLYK
T1 sequence (O88871 whole entry): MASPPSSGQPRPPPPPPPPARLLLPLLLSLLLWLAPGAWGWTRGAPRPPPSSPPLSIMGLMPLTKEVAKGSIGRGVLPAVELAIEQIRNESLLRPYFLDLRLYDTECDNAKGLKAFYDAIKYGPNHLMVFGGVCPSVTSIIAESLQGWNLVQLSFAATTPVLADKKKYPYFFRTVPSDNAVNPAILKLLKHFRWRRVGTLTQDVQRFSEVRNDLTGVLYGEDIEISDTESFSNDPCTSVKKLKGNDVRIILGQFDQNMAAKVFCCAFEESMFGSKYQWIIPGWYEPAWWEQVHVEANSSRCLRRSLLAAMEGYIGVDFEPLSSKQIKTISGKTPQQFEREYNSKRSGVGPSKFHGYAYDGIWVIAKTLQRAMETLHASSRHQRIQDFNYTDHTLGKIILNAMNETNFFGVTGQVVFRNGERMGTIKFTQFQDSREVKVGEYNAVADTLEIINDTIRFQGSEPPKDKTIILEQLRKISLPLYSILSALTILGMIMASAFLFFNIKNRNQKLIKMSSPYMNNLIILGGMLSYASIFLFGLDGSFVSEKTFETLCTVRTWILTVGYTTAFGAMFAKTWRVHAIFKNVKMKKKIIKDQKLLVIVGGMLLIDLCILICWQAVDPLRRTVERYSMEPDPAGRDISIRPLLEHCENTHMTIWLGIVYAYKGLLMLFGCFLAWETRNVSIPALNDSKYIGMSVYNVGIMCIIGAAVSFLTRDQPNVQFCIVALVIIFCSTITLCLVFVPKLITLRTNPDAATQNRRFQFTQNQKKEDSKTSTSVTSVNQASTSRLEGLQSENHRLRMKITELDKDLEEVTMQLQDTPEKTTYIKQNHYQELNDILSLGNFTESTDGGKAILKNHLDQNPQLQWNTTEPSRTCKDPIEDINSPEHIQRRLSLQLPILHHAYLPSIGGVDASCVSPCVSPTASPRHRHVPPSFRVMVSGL
Chain of Histamine H1 receptor (Homo sapiens) (P35367 whole entry): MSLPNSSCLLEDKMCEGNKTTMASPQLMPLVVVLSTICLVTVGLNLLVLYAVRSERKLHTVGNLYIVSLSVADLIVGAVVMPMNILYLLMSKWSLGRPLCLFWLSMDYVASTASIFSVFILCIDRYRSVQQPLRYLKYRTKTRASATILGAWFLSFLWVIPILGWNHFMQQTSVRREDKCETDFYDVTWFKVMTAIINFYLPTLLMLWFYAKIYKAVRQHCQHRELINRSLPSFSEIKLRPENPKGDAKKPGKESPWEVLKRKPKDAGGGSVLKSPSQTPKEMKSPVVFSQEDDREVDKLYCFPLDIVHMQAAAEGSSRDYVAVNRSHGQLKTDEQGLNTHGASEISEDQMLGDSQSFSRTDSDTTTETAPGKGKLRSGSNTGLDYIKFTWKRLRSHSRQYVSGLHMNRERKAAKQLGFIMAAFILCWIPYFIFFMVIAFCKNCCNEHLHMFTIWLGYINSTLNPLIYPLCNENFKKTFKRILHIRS
Chain of Substance-P receptor (Homo sapiens) (P25103 whole entry): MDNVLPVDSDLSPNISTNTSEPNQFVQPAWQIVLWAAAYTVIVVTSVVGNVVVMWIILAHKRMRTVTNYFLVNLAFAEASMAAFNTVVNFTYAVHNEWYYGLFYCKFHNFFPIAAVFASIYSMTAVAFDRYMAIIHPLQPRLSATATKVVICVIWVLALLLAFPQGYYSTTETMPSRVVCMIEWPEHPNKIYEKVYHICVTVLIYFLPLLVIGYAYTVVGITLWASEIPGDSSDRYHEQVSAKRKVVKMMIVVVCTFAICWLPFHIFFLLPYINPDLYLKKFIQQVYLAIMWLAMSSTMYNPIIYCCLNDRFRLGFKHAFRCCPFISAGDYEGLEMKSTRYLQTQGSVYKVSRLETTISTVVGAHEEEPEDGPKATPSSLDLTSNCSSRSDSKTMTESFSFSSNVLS

Turning to `CCP(=O)(O)CCCN`, the pIC50 is 5.70 in assay [1] and 5.87 in assay [3]. In addition, in [2], the IC50 entry is “Not Active”.

With `NCCC[PH](=O)O`, the inhibition in assay [4] was determined as 13%; in assay [5], 0%; in assay [6] it was 2%; in assay [7], 16%; in [8], 24%; in assay [9] it was 0%. The inhibition in assay [10] worked out at 65%; in assay [11], 0%; in [13], 27%; in [14], 0%; in assay [17] it was 9%. For the same compound, the pIC50 in assay [1] is 8.27; in [2], 5.77; in assay [3], 8.62; in assay [12], 4.22; in [16], 6.97. Moreover, in [15], the EC50 was greater than 813 µM/kg.

With `CP(=O)(O)C[C@H](O)CN`, the figures for the pIC50 in assay [18], in [12] and in assay [16] were 6.82, 6.37 and 6.22, respectively. The EC50 was 135 µM/kg in [19] and 13 µM/kg in [15].

`NC[C@@H](CC(=O)O)c1ccc(Cl)cc1`: the pIC50 in assay [2] was 2.81; in [16], 3.67. The EC50 in assay [15] and in assay [20] was greater than 200 µM/kg each time.

On to `CC(CCN)P(C)(=O)O` (centres undefined), for which the pIC50 in assay [18] is 6.85; in assay [21] it was 6.78.

Regarding `CP(=O)(O)CC(O)CN` (centres undefined), the pIC50 in assay [18] was 7.11; in assay [21], 7.54.

Compound `CP(=O)(O)/C=C/CN` had a pIC50 in assay [18] of 6.18.

`NCCCP(=O)(O)CO`: the pIC50 in assay [18] is 5.98.

As for `NCCC(c1ccccc1)[PH](=O)O` (centres undefined), in assay [22], the inhibition stood at 10%.

`CCC(CCN)P(C)(=O)O` (centres undefined): the pIC50 in [18] is 4.73.

Regarding `CP(=O)(O)C[C@@H](O)CN`, the inhibition in assay [4] worked out at 7%; in [5], 36%; in assay [23], 0%; in assay [6], 16%; in assay [24], 0%; in assay [7], 0%. Besides, the inhibition in [8] was determined as 0%; in [25], 9%; in assay [10], 0%; in [11], 22%; in assay [13], 0%; in [14], 0%. The compound further registered an inhibition in assay [17] of 7%. For the same compound, the pIC50 in assay [18] was 7.35; in assay [12], 6.79; in [16], 6.40. Moreover, the figures for the EC50 in [19] and in [15] were 36 µM/kg and 2 µM/kg, respectively.

In the case of `NCC(CC(=O)O)c1ccc(Cl)cc1` (racemic) [BACLOFEN], the pIC50 in assay [2] was 2.98. The results for the EC50 in assay [19] and in [15] were 52 µM/kg and 24 µM/kg, respectively.

In assay [18], `NCC(O)(C[PH](=O)O)c1ccc(Cl)cc1` (centres undefined) gave a pIC50 of 7.19.

In assay [18], `CP(=O)(O)/C=C\CN` had a pIC50 of 4.78.

With `NCC(C[PH](=O)O)c1ccccc1` (centres undefined), the pIC50 in assay [26] was 6.06.

In assay [18], `NCC(O)CP(=O)(O)C(F)F` (centres undefined) showed a pIC50 of 6.67.

With `NCC(C[PH](=O)O)c1ccc(F)cc1` (centres undefined), in assay [26], the pIC50 was 6.44.

For `CP(=O)(O)CCCN`, the inhibition was found to be 46% in assay [4]; 0% in [27]; 0% in assay [23]; 6% in assay [6]; 9% in [24]; 6% in assay [7]. Also, the inhibition in assay [8] was 0%; in assay [25], 0%; in [10] it was 0%; in assay [11] it was 30%; in assay [13], 0%; in assay [14], 0%. The compound also came in with an inhibition in assay [17] of 2%. In assay [2], the IC50 result was “Not Active”. Also, the pIC50 was 7.30 in [12] and 6.35 in [16]. This compound yielded an EC50 in [15] of 2 µM/kg.

In assay [18], `CP(=O)(O)C(CCN)C(F)(F)F` (centres undefined) had a pIC50 of 4.17.

`NCC(C[PH](=O)O)c1ccc(Cl)cc1` (centres undefined): in [26], the pIC50 was 7.41. This compound gave an EC50 in assay [15] of 19 µM/kg.

In turn, `CP(=O)(O)C(O)CCN` (centres undefined) had a pIC50 in assay [18] of 5.94.

On to `NCCCP(=O)(O)C(F)F`, for which the figures for the pIC50 in assay [18] and in [16] were 7.05 and 4.97, respectively. In [15], the EC50 is 22 µM/kg.

Consider `NCC(O)C[PH](=O)O` (centres undefined), for which the pIC50 in assay [3] was 7.74.

On to `NC[C@H](CC(=O)O)c1ccc(Cl)cc1` [ARBACLOFEN], for which the pIC50 in assay [2] is 3.02; in assay [12], 6.49; in assay [16] it was 6.48. Moreover, the EC50 was determined as 9 µM/kg in [15] and 16 µM/kg in assay [28].

Turning to `NCCCP(=O)(O)O`, the pIC50 in [18] was 5.17.
